# Compounds with a hit are over-represented: about 1.7% of the library has one in this group of screens.
# PREPL inhibitor – inhibits the human prolyl oligopeptidase-like enzyme. Q4J6C6. recombinant PREPL, fluorescence polarization activity-based probe. inhibition, % at 5.96 µM. actives 0.68% (n = 320,000). AID 2751; in the data active = inhibition above about 43%;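 note: 0% = enzyme with DMSO and 100% = wells lacking enzyme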
# EBNA-1 inhibitor – blocks EBNA-1 binding to DNA. EBNA-1 DNA binding, fluorescence polarization. inhibition, % at 14.8 µM. actives 0.34% (n = 300,000); in the data active = inhibition above about 28%
# ZTA counter – counter-screen for EBNA-1 inhibitors: inhibitors of Epstein-Barr virus ZTA; P03206; ZTA-DNA binding, fluorescence polarization; inhibition, % at 11 µM; actives 0.15% (n = 320,000); AID 2234; in the data active = inhibition above about 33%
# Apaf-1 inh – human Apaf-1 inhibition | O14727 | reconstituted apoptosome caspase-3 activity, DEVD-Rh110 fluorescence | inhibition, % at 20 µM | actives 0.71% (n = 330,000) | AID 489030; active = inhibition of at least 40% at 20 µM;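 note: plate controls were DMSO wells for no effect and DEVD-CHO caspase inhibitor wells for full effect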
#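 System: Apoptosome proteins | Medium: Hepes pH 7.5 with detergent and BSA | Also added: Cytochrome c trigger plus (Z-DEVD)2-Rh110 caspase-3 substrate | Incubation: 30 min compound preincubation, 50 min activation, room temperature | Detection: Rhodamine 110 fluorescence at Ex 480/Em 540 nm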
# UBC13 inh – human UBC13 polyubiquitination inhibition. actives 0.47% (n = 330,000). inhibition, % at 20 µM. P61088. UBC13 polyubiquitin chain formation, TR-FRET. AID 485273; in the data active = inhibition above about 45%, passing the limit was not always enough
# EBNA-1 confirm – EBNA-1 (EBV) inhibition, confirmation; shares compounds with EBNA-1 inhibitor; Recombinant EBNA-1 DBD, Cy5-DNA fluorescence polarization; inhibition, % at 14.8 µM; actives 35% (n = 830); AID 2292;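 active = mean inhibition across replicates above a set limit taken from the earlier primary screen, cut at about 28% in these data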;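 note: plate controls were EBNA-1 protein with DMSO for no effect and wells lacking EBNA-1 for full effect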
# ZTA counter trip – blocks Epstein-Barr virus ZTA in triplicate, EBNA-1 counter-screen | inhibition, % at 11.1 µM | shares compounds with EBNA-1 inhibitor | Zta-ZRE DNA binding, Cy5 fluorescence polarization | 830 tested, under 10 active;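 active = mean inhibition over triplicates above a set limit taken from the primary EBNA-1 screen, cut at about 37% in these data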;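 note: purified full length Zta protein with Cy5 labeled ZRE DNA probe; 0% = Zta with DMSO and 100% = wells lacking Zta protein; inhibitors lower polarization by freeing the labeled DNA probe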
# * = called active by the depositor; ? = inconclusive; / = no result shown.
SMILES,PREPL inhibitor,EBNA-1 inhibitor,ZTA counter,Apaf-1 inh,UBC13 inh,EBNA-1 confirm,ZTA counter trip
COc1ccc(C(=O)COC(=O)c2ccn(C)n2)cc1,15,2,-10,0,4,/,/
COc1ccc(NC(=S)NNC(=S)Nc2cccc(C(F)(F)F)c2)cc1,24,169*,-4,2,-14,83*,1
CCCCOC(=O)Nc1nc(CC(=O)OCC)cs1,-3,10,0,-5,-1,/,/
CCN(CC)S(=O)(=O)c1ccc(C(=O)NN(C)C2=NS(=O)(=O)c3ccccc32)cc1,7,36*,-2,2,-4,2,-11
CN(C)/C=N/NC(=O)c1ccccc1,8,-8,15,7,-4,/,/
COc1cccc(N2CCN(S(=O)(=O)c3cc4c(cc3Cl)NC(=O)CO4)CC2)c1,-8,32*,12,2,-5,21,3
CC(=O)CCc1c(C)nc2ccc(C(=O)O)cc2c1Cl,10,31*,8,4,-1,-13,-22
O=C1NC2(CCCC2)N=C1c1ccc(F)cc1,2,-4,-5,-2,-18,/,/
O=C(Nc1ccc(Cl)cn1)c1ccc(Br)c(S(=O)(=O)N2CCCCC2)c1,20,3,4,18,6,/,/
O=C(COC(=O)c1cc(Cl)ccc1Cl)Nc1ccc2[nH]c(=O)[nH]c2c1,-3,85*,-7,5,-3,28*,3
Cc1ccc2nc(SCC(=O)NCc3cccs3)c(C#N)cc2c1,-12,33*,5,-12,4,-1,7
COc1cc(C2c3c([nH]c(=O)[nH]c3=O)Nc3ccc4ccccc4c32)ccc1O (stereo not given),12,1,7,25,-9,/,/
CCCC(NC(=O)c1ccc(Br)o1)c1nc2ccccc2[nH]1 (stereo not given),-2,/,/,-11,6,/,/
CCn1c(SCC(=O)Nc2cccc(NC(C)=O)c2)nc2c([nH]c3ccccc32)c1=O,-4,-3,4,-13,-3,/,/
CCOC(=O)c1cnc(SCc2nc(N)nc(Nc3ccc(F)cc3)n2)nc1N,-16,49*,9,7,-3,-8,-9
CNS(=O)(=O)c1cccc(C(=O)OCC(=O)Nc2ccc(-c3nc4ccc(C)cc4s3)cc2)c1,-2,103*,23,-19,1,81*,26
CC[n+]1c(/C=C/c2ccc(N(C)C)cc2)ccc2ccccc21,-2,4,11,/,/,/,/
O=C(NCCCCNC(=O)c1ccc(Br)s1)c1ccc(Br)s1,-16,46*,25,-17,3,11,10
CNC(=S)N1N=C(c2ccc(C)cc2)CC1c1ccc(OC)cc1 (stereo not given),17,-11,10,21,2,/,/
CCOC(=O)c1ccc(NC(=O)c2cccc(S(=O)(=O)N3c4ccccc4CC3C)c2)s1 (stereo not given),-12,40*,-13,1,-19,10,-1
CCOc1ccc2oc(C(=O)NNC(=O)c3ccccc3O)c(C)c2c1,3,73*,-11,8,-2,6,1
COc1ccc(OC)c(NC(=O)COC(=O)/C=C/c2ccc(Cl)cc2)c1,26,42*,-15,4,9,15,9
O=C(Nc1cccc(Cl)c1Cl)C1CC(=O)N(c2ccc(Br)cc2)C1 (stereo not given),2,60*,7,5,2,21,8
CC(C)CC(=O)N1CC(=O)Nc2ccc(F)cc2C1c1ccccc1 (stereo not given),5,5,0,5,-5,/,/
Cc1cccc(OCCCn2c(=O)sc3ccccc32)c1,-6,-3,-14,5,11,/,/
SMILES,PREPL inhibitor,EBNA-1 inhibitor,ZTA counter,Apaf-1 inh,UBC13 inh,EBNA-1 confirm,ZTA counter trip
O=C(N/N=C\c1ccc(CNS(=O)(=O)c2ccc(Cl)cc2)o1)C(=O)Nc1ccc(Oc2ccccc2)cc1,6,29*,7,/,/,30*,-1
O=S(=O)(NCC(c1cccnc1)N1CCN(c2ccc(F)cc2)CC1)c1ccccc1 (stereo not given),3,10,-2,-10,-1,/,/
COC(=O)C1=C(C)NC(=O)CC1c1cccc(OC)c1OC (stereo not given),9,13,8,-12,2,/,/
N#Cc1nc(-c2ccc(Cl)cc2)oc1NCc1cccc2c1OCO2,4,28*,10,-11,10,30*,5
COc1cc(NC(=S)NC(=O)c2ccc(F)cc2)ccc1NC(=O)c1ccco1,1,40*,3,-1,4,35*,3
Cc1ccccc1Nc1nc(N)nc(CSc2nc3ccccc3c(=O)n2CCCO)n1,12,42*,9,7,2,-2,6
COc1ccccc1N1CCN(c2ccc([N+](=O)[O-])cc2Cl)CC1,13,38*,2,15,3,-13,-2
COCCN(Cc1ccccc1)C(=O)c1cccc(S(=O)(=O)N2CCN(c3ccc(F)cc3)CC2)c1,-50,6,20,34,1,/,/
Cc1ccc2c(c1)[nH]c1c(=O)n(Cc3ccco3)cnc12,-1,70*,15,-18,8,37*,0
CCOC(=O)CC(NC(=O)C1c2ccccc2Oc2ccccc21)c1ccccc1Cl (stereo not given),9,102*,-6,2,2,4,-21
COCCN1C=C(C(=O)OC)C(c2ccccc2C(F)(F)F)C(C(=O)OC)=C1,4,2,-12,-5,26,/,/
CCOCC(=O)Nc1ccc(S(=O)(=O)N2CCOCC2)cc1,11,8,-7,-3,-3,/,/
c1ccc(CNc2ccc(N3CCOCC3)cc2)cc1,41,/,/,8,6,/,/
CCOc1ccc2c(c1)c(N=NC(N)=S)c(O)n2C,9,-2,8,-35,?,/,/
CCOC(=O)c1c(NC(=O)COc2ccccc2F)sc2c1CC(C)(C)NC2(C)C,11,-3,-13,22,34,/,/
COC(=O)c1cc(NC(=O)Cn2c(=O)oc3ccccc32)cc(C(=O)OC)c1,2,65*,3,2,-3,38*,-7
Cc1cccc(-c2noc(CCC(=O)Nc3ccc(C(N)=O)cc3)n2)c1,-9,76*,0,-22,5,39*,-7
O=C(CSc1cn(Cc2ccccc2)c2ccccc12)Nc1nccs1,-11,36*,2,17,4,8,6
COC(=O)CCC(=O)OC1(C)C(=O)C=C2C=C(C3CC3)N(C(CO)CO)C=C2C1=O (stereo not given),3,1,0,33,-80,/,/
O=C(CSc1ncnc2c1oc1ccccc12)Nc1cccc(F)c1,12,34*,-10,12,-18,54*,9
O=C(NCc1csc(-c2cccs2)n1)Nc1cccc(Cl)c1,2,28*,8,10,10,23,4

# Screening results: PubChem, several laboratories
